E-sel inducer: E-selectin induction in HUVECs, primary screen, imaging, HUVEC, immunofluorescence imaging, single point. P16581. normalized: neutral wells 0, TNF-alpha wells 100. activation, % at 7.58 µM. 260,000 tested, 0.37% active;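 active = mean E-selectin-positive cell signal at least 10% of the positive control, reached in at least 60% of replicates, without over 20% cell loss; inconclusive = no rule given, readout overlaps actives, possibly toxicity-flagged; inactive = the rest, including those meeting only one limit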
Target sequence (P16581 whole entry, looked up): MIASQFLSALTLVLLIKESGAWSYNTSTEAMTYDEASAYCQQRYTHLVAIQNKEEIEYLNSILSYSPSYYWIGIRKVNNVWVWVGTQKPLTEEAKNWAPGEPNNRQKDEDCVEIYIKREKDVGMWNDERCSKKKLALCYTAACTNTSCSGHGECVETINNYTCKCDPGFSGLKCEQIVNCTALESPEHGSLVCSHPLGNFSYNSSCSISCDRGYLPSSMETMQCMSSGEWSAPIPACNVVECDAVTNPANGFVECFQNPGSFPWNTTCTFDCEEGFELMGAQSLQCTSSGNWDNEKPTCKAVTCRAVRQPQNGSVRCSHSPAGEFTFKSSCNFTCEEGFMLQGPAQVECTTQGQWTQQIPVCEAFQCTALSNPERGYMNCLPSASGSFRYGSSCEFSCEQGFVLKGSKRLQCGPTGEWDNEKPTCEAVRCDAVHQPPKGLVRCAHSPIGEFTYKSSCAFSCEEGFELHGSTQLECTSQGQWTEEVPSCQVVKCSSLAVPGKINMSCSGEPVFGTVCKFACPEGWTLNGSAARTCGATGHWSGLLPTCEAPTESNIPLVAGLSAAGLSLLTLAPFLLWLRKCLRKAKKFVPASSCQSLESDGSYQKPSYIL
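assay system = HUVEC, human umbilical vein endothelial cells | input = 3,000 HUVEC seeded per well | medium = EGM-2 growth medium on 0.1% gelatin-coated wells | dosing = one compound dose added by pin transfer | signal = immunofluorescence imaging | read-out basis = % PE-positive cells | control set = TNF-alpha, DMSO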
EWS-Fli inh: EWS/Fli-driven NR0B1 reporter inhibitors, primary screen, A673 cells, NR0B1 luciferase, luminescence, MLPCN library. viability-normalised. 350,000 tested, 0.67% active. inhibition, % at 12.6 µM;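 active = mean inhibition of at least 50% after viability correction, with every replicate also passing that limit; inconclusive = mean reaches 50% but only one of two replicates passes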;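 note: firefly luciferase signal divided by Alamar Blue viability fluorescence both relative to DMSO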
rRNA inh HTS: reduced GFP signal of wild-type E. coli, primary screen, bacterial rRNA inhibitor project, GFP/RFP fluorescence, OD600, single point. E. coli WT GFP vs humanized-ribosome RFP mutants, 24 h; active compounds read low; DMSO median 0, no signal -100. GFP signal change (wild-type ribosome), % (test concentration not listed). 350,000 tested, 1.6% active. AID 720706, 2013;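 active = significant combined selectivity score with lowered wild-type GFP, culture density cut under 30%, mutant RFP and density less affected; inactive = any of these conditions unmet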
LGR2 antag: inhibitors of bursicon-induced LGR2 CRE-luciferase signal, primary screen, cell-based, HEK293, CRE-luciferase reporter, bursicon stimulation; bursicon-stimulated, 4 h; AID 720647, 2013; inhibition, % at 9.99 µM; 380,000 tested, 0.35% active;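 active = drop in luminescence signal, shown as inhibition above about 50% in the replicate tests, limit read from the data, passing the limit was not always enough; inconclusive = probably only some replicates passing the limit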;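 note: agonist challenge used bursicon conditioned medium at about half maximal strength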
HepG2 tox: cytotoxicity in HepG2 cells, dose response, cytotoxicity control, cell-based, CellTiter-Glo luminescence, cherry-pick, set 4 | shares compounds with rRNA inh HTS | HepG2 viability, ATP luminescence, 72 h | activity change, negative = cytotoxicity, unspecified at 26 µM | 30 tested, under 10 active;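 active = compounds whose fitted half-maximal signal-loss concentration is at most twice their highest valid dose; inconclusive = flat curve with 30 to 70% signal loss, or poor fit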
AID977621: growth inhibition of wild-type GFP E. coli, dose response, H69 mutant RFP, cherry-pick; E. coli wild-type GFP strain growth, fluorescence, 24 h; 1,900 tested, under 10 active; AID 977621, 2014; shares compounds with rRNA inh HTS; activity change, negative = inhibition at 50 µM;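 active = Wild-type ribosome reporter drop at least double the humanized mutant ribosome reporter drop, growth loss under a set limit; inconclusive = no clear call, values can overlap the other calls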;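 note: wild-type GFP and H69 mutant RFP strains grown together 50/50 in each well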
AID977628: E. coli growth inhibition, wild-type GFP versus h24 humanized RFP strain, dose response, h24 mutant RFP vs wild-type GFP, cherry-pick; shares compounds with rRNA inh HTS; E. coli WT GFP strain growth, fluorescence, 24 h; activity change, negative = inhibition at 50 µM; 1,900 tested, under 10 active; AID 977628, 2014;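 active = compound lowering the normal-ribosome reporter at least twice as much as the humanized-ribosome reporter, growth loss under a set limit; inconclusive = no clear call, values can overlap the other calls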;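 note: wild-type GFP and h24 humanized RFP strains co-cultured 1 to 1 per well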
Large screens that a line does not name were inactive (follow-up assays come after a bar, where shown). Sampled rows, rich in hits. Any-hit rate of the full collection: about 2.4%.

C/C=C/c1ccc([C@@H]2[C@@H](CN(C)C(=O)CN(C)C)N(C(C)=O)[C@H]2CO)cc1	none
Cc1ccccc1NCc1ccc([N+](=O)[O-])s1	rRNA inh HTS -33.5 | AID977628 inactive
O=C(c1cnc(Cc2c[nH]c3ccccc23)c(I)c1)N1CCCCC1	rRNA inh HTS -24 | AID977621 inactive
O=C(N/N=C/c1ccc(OC(F)F)cc1)c1cc[n+]([O-])cc1	none
COC(=O)c1ccc(CSc2nc(-c3ccccc3)cs2)o1	rRNA inh HTS -23.4 (no result: E-sel inducer) | AID977621 inactive
O=C1c2cccc3cccc(c23)C(=O)N1CCCn1ccnc1	rRNA inh HTS -21 | AID977621 inactive | AID977628 inconclusive
C[C@H](CO)N1C[C@H](C)[C@@H](CN(C)C(=O)Nc2ccc3c(c2)OCO3)Oc2ccc(NC(=O)c3ccncc3)cc2C1=O	none (no result: E-sel inducer, LGR2 antag)
CCOc1ccc(C(C)=O)cc1CN1C(=O)NC2(CCCCCCC2)C1=O	rRNA inh HTS -40 | AID977621 inactive | AID977628 inactive
CN(CC(=O)Nc1ccc(S(=O)(=O)N2CCCC2)cc1)CC(=O)Nc1ccc(F)c(F)c1F	rRNA inh HTS -32.8 | AID977621 inactive | AID977628 inconclusive
CN(Cc1ccc(F)cc1)Cc1nc(CCc2ccccc2)no1	rRNA inh HTS -19 | AID977628 inconclusive
C[C@H]1CN([C@@H](C)CO)S(=O)(=O)c2ccc(-c3cncnc3)cc2O[C@@H]1CN(C)C(=O)C1CC1	none
COc1ccc(OC)c(Nc2nc(N)c([N+](=O)[O-])c(N3CCOCC3)n2)c1	rRNA inh HTS -31 (no result: E-sel inducer) | AID977621 inconclusive
CCCNC(=O)N(C)C[C@H]1Oc2cc(C3=CCCC3)ccc2S(=O)(=O)N([C@@H](C)CO)C[C@@H]1C	none
Cc1ccc(C2(c3noc(CN(C)Cc4ccccn4)n3)CCCC2)cc1	none (no result: E-sel inducer)
COC(=O)c1cn(C(=O)c2ccc(OC)cc2)c2ccccc12	rRNA inh HTS -26 (no result: E-sel inducer) | AID977621 inactive | AID977628 inactive
CN(C)C(CNS(=O)(=O)c1cc([N+](=O)[O-])ccc1Cl)c1ccco1 (stereo not given)	rRNA inh HTS -2.3 | AID977628 inactive
CN(C)S(=O)(=O)c1cccc(C(=O)OCC(=O)c2ccc3c(c2)NC(=O)CO3)c1	rRNA inh HTS -27 (no result: E-sel inducer) | AID977621 inactive | AID977628 inactive
C[C@@H]1CCCCO[C@H](CN(C)CC2CC2)[C@H](C)CN([C@@H](C)CO)C(=O)c2cc(NC(=O)Nc3cccc4ccccc34)ccc2O1	rRNA inh HTS -26.7 | HepG2 tox inactive
CCn1nc(C)cc1-c1nnc(SCC(=O)Nc2ccccc2)n1CCCOC	none (no result: E-sel inducer, LGR2 antag)
O=C(/C=C/Nc1ccccc1F)c1ccc(Br)cc1	none (no result: E-sel inducer, EWS-Fli inh, rRNA inh HTS)
Oc1ccccc1Oc1ncc(Br)c(Cl)n1	rRNA inh HTS -25.1 (no result: E-sel inducer) | AID977628 inactive
CCC(=O)N1C[C@H]2[C@@H](c3ccccc31)[C@H](CO)N2Cc1ccccc1Cl	none
CC(C)NC(=O)Nc1cccc2c1O[C@@H](CN(C)C)[C@H](C)CN(C)C2=O	none (no result: E-sel inducer, EWS-Fli inh, LGR2 antag)
CCc1cc2ccc(OC)cc2nc1SCC(=O)N1CCN(C(=O)c2ccco2)CC1	rRNA inh HTS -26 (no result: E-sel inducer) | AID977621 inactive
CC1(C(=O)NS(=O)(=O)c2cccs2)CCN1C(=O)C1(c2ccc(Cl)cc2)CCC1 (stereo not given)	rRNA inh HTS -33 | AID977621 inactive
OC[C@H]1[C@@H](c2ccccc2)C2(CN(CCC(F)(F)F)C2)N1Cc1ccncc1	none
Cc1onc(-c2c(F)cccc2Cl)c1C(=O)c1ccccc1O	rRNA inh HTS -41.7 | AID977621 inactive | AID977628 inconclusive
O=S(=O)(Cc1ccco1)Cc1nc(-c2ccc(Cl)cc2)cs1	rRNA inh HTS -34 | AID977621 inactive | AID977628 inactive
Oc1c(/C=N/Nc2cccc3cccnc23)ccc2ccccc12	none (no result: E-sel inducer, EWS-Fli inh, rRNA inh HTS)
CCS(=O)(=O)N1CCN(c2ccc([N+](=O)[O-])c(NCC3CCCO3)c2)CC1 (stereo not given)	rRNA inh HTS -21.4 (no result: E-sel inducer) | AID977621 inactive | AID977628 inactive
CN(C)c1ccc(C=C2C=C(c3ccccc3)OC2=O)cc1	none
CCCNC(=O)Nc1ccc2c(c1)C(=O)N(C)C[C@@H](OC)[C@H](C)CN(Cc1ccc(-c3ccccn3)cc1)[C@H](C)CO2	none
CCC(C)(C)NC(=O)/C=C/c1ccccc1[N+](=O)[O-]	none
C=CCNc1ccc2c(c1)OC[C@@H](CC(C)C)NS2(=O)=O	none
c1ccc2c(c1)nc(N1CCCCCC1)c1ccccc12	rRNA inh HTS -31 | AID977621 inactive
CC(=O)Nc1cccc(-c2ccnc3c2CC(C)(C(=O)NCc2cccc(Cl)c2)O3)c1 (stereo not given)	none
C[C@@H]1CN([C@@H](C)CO)C(=O)c2c(c3ccccc3n2C)-c2ccccc2CO[C@H]1CN(C)CC1CCCCC1	none (no result: E-sel inducer, EWS-Fli inh, LGR2 antag)
CSCCC1NC(=O)N(C(C)C(=O)Nc2cc(Cl)cc(Cl)c2)C1=O (stereo not given)	rRNA inh HTS -21.4 | AID977621 inactive | AID977628 inactive
CCOc1ccc(CCNC(=O)CN2C(=O)CCSc3ccccc32)cc1	rRNA inh HTS -20.4 (no result: E-sel inducer) | AID977628 inconclusive
CCOc1ccccc1NC(=O)c1ccc2ccccc2c1	rRNA inh HTS -25.0 | HepG2 tox inactive | AID977628 inconclusive
O=C(c1cccc2c1-c1ccccc1C2)N1CCCCC1	rRNA inh HTS -21.9 (no result: E-sel inducer) | AID977621 inactive | AID977628 inconclusive
CC(C)NC(=O)Nc1ccc2c(c1)CC(=O)N(C)C[C@@H](C)[C@H](CN(C)C(=O)OC(C)(C)C)O2	none (no result: E-sel inducer, EWS-Fli inh, LGR2 antag)
O=C(N[C@H]1CC[C@H](CCNS(=O)(=O)c2ccc(Cl)cc2)O[C@@H]1CO)c1cnccn1	none
COc1ccc(CNC(=O)Cc2cn(C)c3ccccc23)c(OC)c1	rRNA inh HTS -24.4 | AID977621 inactive | AID977628 inactive
CN(C)c1ccc(-c2nnn(CC(=O)Nc3ccccc3N3CCOCC3)n2)cc1	rRNA inh HTS -15.8 (no result: E-sel inducer) | AID977621 inactive | AID977628 inactive
Cc1ccc(Nc2cc(C(=O)NCCCN3CCOCC3)c3ccccc3n2)cc1C	rRNA inh HTS -21.9 (no result: E-sel inducer) | AID977628 inconclusive
CCNC(=O)c1cc2c(c(-c3cccc(-c4ccncc4)c3)n1)[C@@H](CCO)N(S(=O)(=O)CC)C2	none
C/C=C/c1ccc2c(c1)[C@@H]1[C@@H](CCN1S(=O)(=O)c1ccccc1OC)[C@H](CO)N2C	rRNA inh HTS -21.3 (no result: E-sel inducer, EWS-Fli inh, LGR2 antag) | AID977628 inconclusive
O=C(c1ccccc1)N1CCN(c2ccc([N+](=O)[O-])c(NCC3CCCO3)c2)CC1 (stereo not given)	rRNA inh HTS -31.8 | AID977621 inactive | AID977628 inactive
